Experimental data taken from ChEMBL document CHEMBL1134346, “Labeling and evaluation of N-[11C]methylated quinoline-2-carboxamides as potential radioligands for visualization of peripheral benzodiazepine receptors” (J Med Chem, 2001).

Columns and labels:
Rattus norvegicus [1] = species: Rattus norvegicus; assay: Tissue (intestine) distribution in Albino male CD rats after 5 minutes expressed as percent of injected dose per gram of organ.; type: ADME, organism-based; conditions: in vivo
Method in brief: (§1)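 Radioligand given in saline into tail vein of male albino CD rats (225-250 g); 100-200 µCi per animal, 1-2 Ci/µmol at injection depending on radioligand. Three rats per time point were decapitated under light ether anaesthesia. Blood, plasma, brain regions and washed organs were weighed and gamma-counted. Uptake is %I.D./g tissue, mean ± SD.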

Rattus norvegicus [2] = species: Rattus norvegicus; assay: Tissue (plasma) distribution in Albino male CD rats after 30 minutes expressed as percent of injected dose per gram of organ.; type: ADME, organism-based; conditions: in vivo, 0.5 h
Method in brief: (§2)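 Male albino CD rats (225-250 g) received the 11C-labelled radioligand in saline by tail-vein injection. Three rats per time point were decapitated under light ether anaesthesia at 5, 15, 30, 60 or 90 min. Blood was collected heparinized and plasma separated by centrifugation. The pituitary was dissected from the brain. Lung, liver (three-lobe pieces) and right deltoid muscle were sampled, washed in cold saline, gamma-counted and weighed. Results are %I.D./g.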

Rattus norvegicus [3] = species: Rattus norvegicus; assay: Tissue (liver) distribution in Albino male CD rats after 90 minutes expressed as percent of injected dose per gram of organ.; type: ADME, organism-based; conditions: in vivo, 1.5 h; method in brief: as §2
[4] = molecular target: Translocator protein (Rattus norvegicus) (UniProt P16257); assay: Tissue (blood) concentration of radioactivity at 30 min post-injection into Albino male CD rats after pretreatment with cold PK 11195.; type: functional, tissue-based
Method in brief: (§3)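 Separate groups of five rats received tail-vein PK 11195 (1.4-1.6 mg; 5 mg/kg) in 30 µL DMSO:EtOH 1:1, or vehicle alone, immediately before iv radioligand (90-170 µCi in saline, 0.9-1 Ci/µmol). Rats were decapitated at 30 min and tissues gamma-counted; values are %I.D./g.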

Rattus norvegicus [5] = species: Rattus norvegicus; assay: Tissue (blood) distribution in Albino male CD rats after 90 minutes expressed as percent of injected dose per gram of organ.; type: ADME, organism-based; conditions: in vivo, 1.5 h; method in brief: as §1
Rattus norvegicus [6] = species: Rattus norvegicus; assay: Tissue (intestine) distribution in Albino male CD rats after 30 minutes expressed as percent of injected dose per gram of organ.; type: ADME, organism-based; conditions: in vivo, 0.5 h; method in brief: as §1
Rattus norvegicus [7] = species: Rattus norvegicus; assay: Tissue (lung) distribution in Albino male CD rats after 5 minutes expressed as percent of injected dose per gram of organ.; type: ADME, organism-based; conditions: in vivo; method in brief: as §2
Rattus norvegicus [8] = species: Rattus norvegicus; assay: Tissue (blood) distribution in Albino male CD rats after 5 minutes expressed as percent of injected dose per gram of organ.; type: ADME, organism-based; conditions: in vivo; method in brief: as §1
Rattus norvegicus [9] = species: Rattus norvegicus; assay: Tissue (heart) concentration of radioactivity at 30 min post-injection into Albino male CD rats with vehicle.; type: ADME, organism-based; conditions: in vivo, 0.5 h; method in brief: as §3
Rattus norvegicus [10] = species: Rattus norvegicus; assay: Tissue (heart) distribution in Albino male CD rats after 5 minutes expressed as percent of injected dose per gram of organ.; type: ADME, organism-based; conditions: in vivo; method in brief: as §1
[11] = molecular target: Translocator protein (Rattus norvegicus) (UniProt P16257); assay: Tissue (liver) concentration of radioactivity at 30 min post-injection into Albino male CD rats after pretreatment with cold PK 11195.; type: functional, tissue-based; method in brief: as §3
Rattus norvegicus [12] = species: Rattus norvegicus; assay: Tissue (pituitary) distribution in Albino male CD rats after 60 minutes expressed as percent of injected dose per gram of organ.; type: ADME, organism-based, Pituitary gland; conditions: in vivo, 1 h; method in brief: as §2
Rattus norvegicus [13] = species: Rattus norvegicus; assay: Tissue (liver) distribution in Albino male CD rats after 5 minutes expressed as percent of injected dose per gram of organ.; type: ADME, organism-based; conditions: in vivo; method in brief: as §2
Rattus norvegicus [14] = species: Rattus norvegicus; assay: Tissue (lung) distribution in Albino male CD rats after 90 minutes expressed as percent of injected dose per gram of organ.; type: ADME, organism-based; conditions: in vivo, 1.5 h; method in brief: as §2
Rattus norvegicus [15] = species: Rattus norvegicus; assay: Tissue (adrenal gland) concentration of radioactivity at 30 min post-injection into Albino male CD rats with vehicle.; type: ADME, organism-based; conditions: in vivo, 0.5 h; method in brief: as §3
Rattus norvegicus [16] = species: Rattus norvegicus; assay: Tissue (plasma) distribution in Albino male CD rats after 5 minutes expressed as percent of injected dose per gram of organ.; type: ADME, organism-based; conditions: in vivo; method in brief: as §2
Rattus norvegicus [17] = species: Rattus norvegicus; assay: Tissue (heart) distribution in Albino male CD rats after 60 minutes expressed as percent of injected dose per gram of organ.; type: ADME, organism-based; conditions: in vivo, 1 h; method in brief: as §1
Rattus norvegicus [18] = species: Rattus norvegicus; assay: Tissue (lung) distribution in Albino male CD rats after 60 minutes expressed as percent of injected dose per gram of organ.; type: ADME, organism-based; conditions: in vivo, 1 h; method in brief: as §2
Rattus norvegicus [19] = species: Rattus norvegicus; assay: Tissue (kidney) distribution in Albino male CD rats after 5 minutes expressed as percent of injected dose per gram of organ.; type: ADME, organism-based; conditions: in vivo; method in brief: as §1
Rattus norvegicus [20] = species: Rattus norvegicus; assay: Tissue (testicle) distribution in Albino male CD rats after 30 minutes expressed as percent of injected dose per gram of organ.; type: ADME, organism-based; conditions: in vivo, 0.5 h; method in brief: as §2
Rattus norvegicus [21] = species: Rattus norvegicus; assay: Tissue (kidney) distribution in Albino male CD rats after 90 minutes expressed as percent of injected dose per gram of organ.; type: ADME, organism-based; conditions: in vivo, 1.5 h; method in brief: as §1
Rattus norvegicus [22] = species: Rattus norvegicus; assay: Tissue (spleen) distribution in Albino male CD rats after 90 minutes expressed as percent of injected dose per gram of organ.; type: ADME, organism-based; conditions: in vivo, 1.5 h
Rattus norvegicus [23] = species: Rattus norvegicus; assay: Tissue (cortex) distribution in Albino male CD rats after 5 minutes expressed as percent of injected dose per gram of organ.; type: ADME, organism-based; conditions: in vivo; method in brief: as §1
Rattus norvegicus [24] = species: Rattus norvegicus; assay: Tissue (adrenal gland) distribution in Albino male CD rats after 30 minutes expressed as percent of injected dose per gram of organ.; type: ADME, organism-based; conditions: in vivo, 0.5 h; method in brief: as §1
Rattus norvegicus [25] = species: Rattus norvegicus; assay: Tissue (muscle) distribution in Albino male CD rats after 30 minutes expressed as percent of injected dose per gram of organ.; type: ADME, organism-based; conditions: in vivo, 0.5 h; method in brief: as §2
Rattus norvegicus [26] = species: Rattus norvegicus; assay: Tissue (plasma) distribution in Albino male CD rats after 15 minutes expressed as percent of injected dose per gram of organ.; type: ADME, organism-based; conditions: in vivo, 0.25 h; method in brief: as §2
Rattus norvegicus [27] = species: Rattus norvegicus; assay: Tissue (spleen) concentration of radioactivity at 30 min post-injection into Albino male CD rats with vehicle.; type: ADME, organism-based; conditions: in vivo, 0.5 h
Method in brief: (§4)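 Blocking study in male albino CD rats, five per group. Immediately before the 11C radioligand (in saline, i.v. tail vein), rats received 30 µL tail-vein PK 11195 (5 mg/kg; 1.4-1.6 mg) in DMSO:EtOH 1:1, or vehicle. Rats were decapitated at 30 min. Tissues were dissected, washed, gamma-counted and weighed as in the biodistribution study. Results are %I.D./g.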

Rattus norvegicus [28] = species: Rattus norvegicus; assay: Tissue (pituitary) distribution in Albino male CD rats after 30 minutes expressed as percent of injected dose per gram of organ.; type: ADME, organism-based, Pituitary gland; conditions: in vivo, 0.5 h; method in brief: as §2
Rattus norvegicus [29] = species: Rattus norvegicus; assay: Tissue (spleen) distribution in Albino male CD rats after 5 minutes expressed as percent of injected dose per gram of organ.; type: ADME, organism-based; conditions: in vivo; method in brief: as §2
[30] = molecular target: Translocator protein (Rattus norvegicus) (UniProt P16257); assay: Tissue (kidney) concentration of radioactivity at 30 min post-injection into Albino male CD rats after pretreatment with cold PK 11195.; type: functional, tissue-based; method in brief: as §3
Rattus norvegicus [31] = species: Rattus norvegicus; assay: Tissue (cortex) distribution in Albino male CD rats after 15 minutes expressed as percent of injected dose per gram of organ.; type: ADME, organism-based; conditions: in vivo, 0.25 h; method in brief: as §1
Rattus norvegicus [32] = species: Rattus norvegicus; assay: Tissue (kidney) distribution in Albino male CD rats after 15 minutes expressed as percent of injected dose per gram of organ.; type: ADME, organism-based; conditions: in vivo, 0.25 h; method in brief: as §1
Rattus norvegicus [33] = species: Rattus norvegicus; assay: Tissue (adrenal gland) distribution in Albino male CD rats after 15 minutes expressed as percent of injected dose per gram of organ.; type: ADME, organism-based; conditions: in vivo, 0.25 h; method in brief: as §1
Rattus norvegicus [34] = species: Rattus norvegicus; assay: Tissue (muscle) distribution in Albino male CD rats after 60 minutes expressed as percent of injected dose per gram of organ.; type: ADME, organism-based; conditions: in vivo, 1 h; method in brief: as §2
Rattus norvegicus [35] = species: Rattus norvegicus; assay: Tissue (pituitary) concentration of radioactivity at 30 min post-injection into Albino male CD rats with vehicle.; type: ADME, organism-based, Pituitary gland; conditions: in vivo, 0.5 h; method in brief: as §4
Rattus norvegicus [36] = species: Rattus norvegicus; assay: Tissue (cerebellum) distribution in Albino male CD rats after 15 minutes expressed as percent of injected dose per gram of organ.; type: ADME, organism-based; conditions: in vivo, 0.25 h; method in brief: as §1
Rattus norvegicus [37] = species: Rattus norvegicus; assay: Tissue (lung) distribution in Albino male CD rats after 15 minutes expressed as percent of injected dose per gram of organ.; type: ADME, organism-based; conditions: in vivo, 0.25 h; method in brief: as §2
Rattus norvegicus [38] = species: Rattus norvegicus; assay: Tissue (cortex) concentration of radioactivity at 30 min post-injection into Albino male CD rats with vehicle.; type: ADME, organism-based; conditions: in vivo, 0.5 h; method in brief: as §3
Rattus norvegicus [39] = species: Rattus norvegicus; assay: Tissue (spleen) distribution in Albino male CD rats after 60 minutes expressed as percent of injected dose per gram of organ.; type: ADME, organism-based; conditions: in vivo, 1 h
Rattus norvegicus [40] = species: Rattus norvegicus; assay: Tissue (cortex) distribution in Albino male CD rats after 30 minutes expressed as percent of injected dose per gram of organ.; type: ADME, organism-based; conditions: in vivo, 0.5 h; method in brief: as §1

Translocator protein (Rattus norvegicus), sequence (P16257 whole entry, looked up): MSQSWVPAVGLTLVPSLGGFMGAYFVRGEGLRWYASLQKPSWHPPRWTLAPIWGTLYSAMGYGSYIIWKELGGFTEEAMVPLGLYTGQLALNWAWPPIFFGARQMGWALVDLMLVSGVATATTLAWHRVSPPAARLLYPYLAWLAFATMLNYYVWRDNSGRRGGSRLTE

Cc1c(C(=O)N(C)Cc2ccccc2)nc2ccccc2c1-c1ccccc1
I.D./g (Rattus norvegicus [1]): 0.3%
I.D./g (Rattus norvegicus [2]): 0.06%
I.D./g (Rattus norvegicus [3]): 0.4%
I.D./g [4]: > 0.02%
I.D./g (Rattus norvegicus [5]): 0.04%
I.D./g (Rattus norvegicus [6]): 0.55%
I.D./g (Rattus norvegicus [7]): 4%
I.D./g (Rattus norvegicus [8]): 0.2%
I.D./g (Rattus norvegicus [9]): 0.35%
I.D./g (Rattus norvegicus [10]): 1.79%
I.D./g [11]: < 0.16%
I.D./g (Rattus norvegicus [12]): 0.36%
I.D./g (Rattus norvegicus [13]): 0.37%
I.D./g (Rattus norvegicus [14]): 1.21%
I.D./g (Rattus norvegicus [15]): 0.62%
I.D./g (Rattus norvegicus [16]): 0.16%
I.D./g (Rattus norvegicus [17]): 2.09%
I.D./g (Rattus norvegicus [18]): 1.48%
I.D./g (Rattus norvegicus [19]): 0.79%
I.D./g (Rattus norvegicus [20]): 0.13%
I.D./g (Rattus norvegicus [21]): 1.34%
I.D./g (Rattus norvegicus [22]): 1.56%
I.D./g (Rattus norvegicus [23]): 0.25%
I.D./g (Rattus norvegicus [24]): 2.99%
I.D./g (Rattus norvegicus [25]): 0.26%
I.D./g (Rattus norvegicus [26]): 0.09%
I.D./g (Rattus norvegicus [27]): 0.26%
I.D./g (Rattus norvegicus [28]): 0.3%
I.D./g (Rattus norvegicus [29]): 0.28%
I.D./g [30]: < 0.05%
I.D./g (Rattus norvegicus [31]): 0.17%
I.D./g (Rattus norvegicus [32]): 1.17%
I.D./g (Rattus norvegicus [33]): 2.29%
I.D./g (Rattus norvegicus [34]): 0.14%
I.D./g (Rattus norvegicus [35]): 0.11%
I.D./g (Rattus norvegicus [36]): 0.2%
I.D./g (Rattus norvegicus [37]): 3.32%
I.D./g (Rattus norvegicus [38]): 0.02%
I.D./g (Rattus norvegicus [39]): 1.55%
I.D./g (Rattus norvegicus [40]): 0.09%
